Source: PubChem BioAssay (The Scripps Research Institute Molecular Screening Center)
Rows were chosen to be rich in hits. Some 3% of all compounds tested hit in one or more screens of this group.
CHRM4 PAM: positive allosteric modulators of human muscarinic M4 receptor. P08173. CHO-K1 hM4/Gqi5, Fluo-8 calcium fluorescence, ACh EC20; 0% = ACh EC20, 100% = maximal ACh. activation, % at 3 µM. 0.4% of 360,000 active. AID 624126;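 active = activation above its plate's cutoff, the mean activation of sample wells plus 3 SD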
Target sequence (P08173 whole entry, looked up): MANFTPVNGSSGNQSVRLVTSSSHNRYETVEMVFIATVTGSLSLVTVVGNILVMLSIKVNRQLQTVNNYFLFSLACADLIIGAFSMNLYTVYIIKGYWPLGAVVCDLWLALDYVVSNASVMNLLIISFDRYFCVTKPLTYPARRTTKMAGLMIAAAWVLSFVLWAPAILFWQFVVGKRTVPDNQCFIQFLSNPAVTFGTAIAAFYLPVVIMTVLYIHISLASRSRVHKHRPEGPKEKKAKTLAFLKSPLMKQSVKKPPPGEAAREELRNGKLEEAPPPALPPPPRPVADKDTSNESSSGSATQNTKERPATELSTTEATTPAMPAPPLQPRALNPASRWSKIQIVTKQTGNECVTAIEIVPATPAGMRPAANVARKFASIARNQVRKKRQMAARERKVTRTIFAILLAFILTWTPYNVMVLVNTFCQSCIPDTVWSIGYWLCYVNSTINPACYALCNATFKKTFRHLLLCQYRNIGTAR
CHRM4 agonist: CHRM4 agonism in calcium assay. P08173. CHO-K1 hM4/Gqi5, Fluo-8 calcium fluorescence; vehicle 0%, full acetylcholine response 100%. activation, % at 3 µM. 0.14% of 360,000 active;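 active = activation above the run mean over all test wells plus 3 SD, cut at about 32% in these data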;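 note: peak over basal fluorescence ratio per well then scaled between controls; 0% = DMSO wells and 100% = acetylcholine at EC100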
TAAR1 antagonist: human TAAR1 antagonism; Q96RJ0; CHO RD-HGA16 TAAR1, Fluo-8 calcium fluorescence, antagonist; inhibition, % at 3 µM; 1.5% of 360,000 active;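 active = inhibition above a per-plate cutoff, the mean inhibition of test compounds on that plate plus 3 SD, cut at about 49% in these data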;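 note: 0% = DMSO plus EC80 beta-PEA response and 100% = DMSO alone without agonist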
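Assay system: RD-HGA16 CHO cells with stable hTAAR1 and Gα16 / Reagent: EC80 β-phenethylamine stimulus / Doses: 3 µM, single point / Timing: dye loading 75 min at 37 °C, then 30 min room temperature / Measured by: Fluo-8 intracellular calcium dye fluorescence, real-time kinetic reads / Controls: vehicle wells and EC80 agonist wells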
CHRM4 antagonist: blocks acetylcholine activation of human M4 receptor | 0.73% of 360,000 active | AID 624125 | inhibition, % at 3 µM | P08173 | CHO-hM4 cells, ACh EC80, Fluo-8 calcium fluorescence;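 active = inhibition above its plate's cutoff, the mean inhibition of sample wells plus 3 SD, cut at about 27% in these data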;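 note: 0% = acetylcholine EC80 with DMSO and 100% = DMSO without agonist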
TAAR1 ag: human TAAR1 agonism; Q96RJ0; CHO RD-HGA16 TAAR1, Fluo-8 calcium fluorescence; vehicle wells 0%, saturating PEA agonist 100%; activation, % at 3 µM; 0.99% of 360,000 active;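 active = activation above the mean activation of all test compounds in the run plus 3 SD, cut at about 38% in these data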
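System: CHO-derived RD-HGA16 cells with stable Gα16 and human TAAR1 / Times: 17-24 h plating, Fluo-8 75 min 37 °C, 30 min RT / Technique: calcium-sensitive Fluo-8 signal, excitation 470-495, emission 515-575 nm / Measure: % activation relative to PEA EC100 response / Benchmarks: DMSO and PEA EC100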
* marks the source's active call; other numbers are inactive results.

How did COc1ccccc1-c1cc(NC=O)c2ncc(-c3ccc(F)cc3)n2c1 do in these assays?
CHRM4 PAM: -3; CHRM4 agonist: 29; TAAR1 antagonist: 51*; CHRM4 antagonist: 16; TAAR1 ag: 52*

How did COc1cccc(CNCCc2c[nH]c3ccccc23)c1OCc1ccccc1 do in these assays?
CHRM4 PAM: -20; CHRM4 agonist: 38*; TAAR1 antagonist: 54*; CHRM4 antagonist: 21; TAAR1 ag: 19

Results for CN(C)c1ccc(NC(=O)c2sc(SCC(=O)Nc3nccs3)nc2N)cc1 ?
CHRM4 PAM: -27; CHRM4 agonist: 24; TAAR1 antagonist: 67*; CHRM4 antagonist: 22; TAAR1 ag: 20

What do the screens show for `COc1ccc(-c2nc(C#N)c(NCc3ccccc3Cl)o2)cc1OC`?
CHRM4 PAM: 2; CHRM4 agonist: 0; TAAR1 antagonist: 2; CHRM4 antagonist: -5; TAAR1 ag: 0

What do the screens show for `C[C@@H]1CN([C@@H](C)CO)C(=O)CCCn2cc(nn2)CO[C@H]1CN(C)C(=O)Nc1ccccc1F`?
TAAR1 antagonist: -5; TAAR1 ag: 1

Results for O=C(COc1cccc(NC(=O)c2cccc([N+](=O)[O-])c2)c1)c1ccc(Br)cc1 ?
CHRM4 PAM: -6; CHRM4 agonist: 5; TAAR1 antagonist: 83*; CHRM4 antagonist: -1; TAAR1 ag: 19

Results for CCCOc1ccc(-c2csc3nc[nH]c(=O)c23)cc1 ?
CHRM4 PAM: -2; CHRM4 agonist: 6; TAAR1 antagonist: 4; CHRM4 antagonist: 6; TAAR1 ag: 0

What do the screens show for `CN(Cc1ccccc1)C(=O)c1nc[nH]c1C(=O)N1CCc2ccccc2C1`?
CHRM4 PAM: 12; CHRM4 agonist: 1; TAAR1 antagonist: 11; CHRM4 antagonist: 3; TAAR1 ag: 5

What do the screens show for `COC(=O)[C@]12C[C@H](CC(=O)NCCCCc3ccccc3)C(=O)N(Cc3ccccc3)C1=C[C@H](C1CCCC1)O[C@@H]2C`?
TAAR1 antagonist: -15; TAAR1 ag: 0

What do the screens show for `O=C(/C=C/c1ccccc1)Nc1cccc(C(=O)NCc2ccccc2)c1`?
TAAR1 antagonist: -6; TAAR1 ag: 2

How did Cc1cccc(NC2=C(C#N)C(=O)NC3(CCCC3)S2)c1 do in these assays?
CHRM4 PAM: 15*; CHRM4 agonist: 0; TAAR1 antagonist: -12; CHRM4 antagonist: -26; TAAR1 ag: 5

How did O=C(Nc1nnc(CCS(=O)(=O)c2ccc3ccccc3c2)s1)c1cccs1 do in these assays?
CHRM4 PAM: 21*; CHRM4 agonist: 1; TAAR1 antagonist: 3; CHRM4 antagonist: -7; TAAR1 ag: 1

What do the screens show for `O=C(Nc1ccccc1C(=O)O)c1cccc(NC(=O)c2ccc(Br)o2)c1`?
CHRM4 PAM: 18*; CHRM4 agonist: -1; TAAR1 antagonist: 1; CHRM4 antagonist: -7; TAAR1 ag: 2

How did CCN1CCN(CC(=O)N2c3ccccc3Sc3ccccc32)CC1 do in these assays?
CHRM4 PAM: -15; CHRM4 agonist: 2; TAAR1 antagonist: 6; CHRM4 antagonist: 31*; TAAR1 ag: 1

Results for Cc1cccc(NC(=O)CNC(=O)[C@H](CCc2ccccc2)NC(=O)[C@H]2O[C@@H](n3cnc4c(N)ncnc43)[C@H](O)[C@@H]2O)c1C ?
TAAR1 antagonist: -27; TAAR1 ag: 6

Results for COCCN1C(=O)/C(=C/c2ccc(N3CCCC3)cc2C)SC1=S ?
CHRM4 PAM: -7; CHRM4 agonist: 7; TAAR1 antagonist: 51*; CHRM4 antagonist: 6; TAAR1 ag: 34

How did C/C(CC1CC(C)(C)OC1=O)=N\NC(N)=S (configuration not stated) do in these assays?
CHRM4 PAM: 7; CHRM4 agonist: 0; TAAR1 antagonist: -26; CHRM4 antagonist: -2; TAAR1 ag: 1

How did COc1cccc(NC(=O)Cn2nc(Cc3cccnc3)c3ccccc3c2=O)c1 do in these assays?
CHRM4 PAM: -13; CHRM4 agonist: 0; TAAR1 antagonist: 12; CHRM4 antagonist: 59*; TAAR1 ag: 1

What do the screens show for `O=C(COc1cccnc1[N+](=O)[O-])Nc1c(Cl)cccc1Cl`?
CHRM4 PAM: 3; CHRM4 agonist: 1; TAAR1 antagonist: -13; CHRM4 antagonist: -5; TAAR1 ag: 1

Results for CCOc1cc(C(=O)N(C)Cc2cc3cc(OC)ccc3[nH]c2=O)cc(OCC)c1OCC ?
CHRM4 PAM: 30*; CHRM4 agonist: 1; TAAR1 antagonist: 3; CHRM4 antagonist: -2; TAAR1 ag: 10

What do the screens show for `COC(=O)c1sccc1NC(=O)c1cc(-c2cc(C)ccc2C)nc2ccccc12`?
CHRM4 PAM: 4; CHRM4 agonist: 0; TAAR1 antagonist: 16; CHRM4 antagonist: 3; TAAR1 ag: 6

Results for CC(C)NC(=O)Nc1cccc2c1O[C@H](CN(C)C(=O)Nc1ccccc1)[C@@H](C)CN([C@H](C)CO)C2=O ?
CHRM4 PAM: 3; CHRM4 agonist: 0; TAAR1 antagonist: 18; CHRM4 antagonist: -3; TAAR1 ag: 14

How did CC1=C/C(=N\OS(=O)(=O)c2ccccc2)C(C)=CC1=O do in these assays?
CHRM4 PAM: -16; CHRM4 agonist: 18; CHRM4 antagonist: 70*

How did COc1cc(CNCCO)ccc1OCCc1ccccc1 do in these assays?
CHRM4 PAM: 20*; CHRM4 agonist: 8; TAAR1 antagonist: -18; CHRM4 antagonist: 29*; TAAR1 ag: 5

Results for CCC(C)[C@@H](C(=O)Nc1ccc2c(c1)OCO2)N1Cc2ccccc2C1=O (some centres not stated) ?
CHRM4 PAM: 19*; CHRM4 agonist: -2; TAAR1 antagonist: -41; CHRM4 antagonist: -19; TAAR1 ag: -3

Results for COc1ccc2cc1Oc1ccc(cc1)C[C@H]1c3cc(c(OC)cc3CCN1C)Oc1c(OC)c(OC)cc3c1[C@H](C2)N(C)CC3 ?
CHRM4 PAM: -17; CHRM4 agonist: 6; TAAR1 antagonist: -4; CHRM4 antagonist: 78*; TAAR1 ag: 4

Results for COC(=O)C1=C(C)N(CC(C)C)C(=S)NC1c1ccc(-c2ccccc2)cc1 (configuration not stated) ?
TAAR1 antagonist: -27; TAAR1 ag: 1

Results for O=C(Nc1ccc(-c2csc(Nc3ccc(Cl)cc3)n2)cc1)c1ccccc1 ?
CHRM4 PAM: -2; CHRM4 agonist: 8; TAAR1 antagonist: 51*; CHRM4 antagonist: 18; TAAR1 ag: 4

What do the screens show for `Cc1ccc(F)cc1CNC(=O)c1cc(COc2ccc3ncccc3c2)on1`?
CHRM4 PAM: -19; CHRM4 agonist: 25; TAAR1 antagonist: 41; CHRM4 antagonist: 43*; TAAR1 ag: 23

Results for O=C(c1ccc(Cl)c(NC2=NC3CS(=O)(=O)CC3S2)c1)N1CCN(c2ccccc2)CC1 (configuration not stated) ?
CHRM4 PAM: 10; CHRM4 agonist: 4; TAAR1 antagonist: -5; CHRM4 antagonist: -3; TAAR1 ag: 2

What do the screens show for `Cc1nn(-c2ccccc2)c2nc(=O)n(-c3ccccc3)cc12`?
CHRM4 PAM: 12; CHRM4 agonist: 0; TAAR1 antagonist: 1; CHRM4 antagonist: 2; TAAR1 ag: 5

How did Cc1cc(NC(=O)NCc2ccco2)ccc1NC(=O)NCc1ccco1 do in these assays?
CHRM4 PAM: 3; CHRM4 agonist: 0; TAAR1 antagonist: -4; CHRM4 antagonist: 4; TAAR1 ag: 2
